Data reported in ChEMBL document CHEMBL1833955, “Optimization of (arylpiperazinylbutyl)oxindoles exhibiting selective 5-HT₇ receptor antagonist activity” (J Med Chem, 2011).

What was measured:
[1] = target: 5-hydroxytryptamine receptor 7 (Homo sapiens, UniProt P34969); assay: Displacement of [3H]CT from human 5-HT7 receptor expressed in CHO cells by scintillation spectrometry; type: cell-based
In short: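 Cloned human 5-HT7 receptor from CHO cells, run under the supplier's recommended conditions with [3H]CT. Nonspecific binding with 25 μM clozapine. Ended by GF/C filtration, then scintillation counting. Ki taken from two nine-concentration displacement curves run in triplicate, single-site fit.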

[2] = target: T1, Adrenergic receptor alpha-1 (Rattus norvegicus, UniProt P15823+P23944+P43140); assay: Displacement of [3H]prazosin from alpha1-adrenergic receptor in rat frontal cortex membrane after 45 mins by scintillation spectrometry; type: cell membranes
T1 sequence (P15823 whole entry): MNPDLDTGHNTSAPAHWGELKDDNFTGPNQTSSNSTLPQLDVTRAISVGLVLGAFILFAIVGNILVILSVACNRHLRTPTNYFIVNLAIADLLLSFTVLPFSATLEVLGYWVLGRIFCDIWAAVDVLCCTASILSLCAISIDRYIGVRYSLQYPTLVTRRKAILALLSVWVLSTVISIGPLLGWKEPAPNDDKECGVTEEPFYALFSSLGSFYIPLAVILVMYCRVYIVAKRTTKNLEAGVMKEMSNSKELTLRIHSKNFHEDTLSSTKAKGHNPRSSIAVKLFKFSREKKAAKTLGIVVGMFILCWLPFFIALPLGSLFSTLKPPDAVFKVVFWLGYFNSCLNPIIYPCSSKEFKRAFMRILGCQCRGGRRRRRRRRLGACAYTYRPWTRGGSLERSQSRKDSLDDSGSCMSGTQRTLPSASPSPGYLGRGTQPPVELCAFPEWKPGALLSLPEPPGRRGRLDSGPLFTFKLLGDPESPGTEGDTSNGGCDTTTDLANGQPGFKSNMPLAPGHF
T1 sequence (P23944 whole entry): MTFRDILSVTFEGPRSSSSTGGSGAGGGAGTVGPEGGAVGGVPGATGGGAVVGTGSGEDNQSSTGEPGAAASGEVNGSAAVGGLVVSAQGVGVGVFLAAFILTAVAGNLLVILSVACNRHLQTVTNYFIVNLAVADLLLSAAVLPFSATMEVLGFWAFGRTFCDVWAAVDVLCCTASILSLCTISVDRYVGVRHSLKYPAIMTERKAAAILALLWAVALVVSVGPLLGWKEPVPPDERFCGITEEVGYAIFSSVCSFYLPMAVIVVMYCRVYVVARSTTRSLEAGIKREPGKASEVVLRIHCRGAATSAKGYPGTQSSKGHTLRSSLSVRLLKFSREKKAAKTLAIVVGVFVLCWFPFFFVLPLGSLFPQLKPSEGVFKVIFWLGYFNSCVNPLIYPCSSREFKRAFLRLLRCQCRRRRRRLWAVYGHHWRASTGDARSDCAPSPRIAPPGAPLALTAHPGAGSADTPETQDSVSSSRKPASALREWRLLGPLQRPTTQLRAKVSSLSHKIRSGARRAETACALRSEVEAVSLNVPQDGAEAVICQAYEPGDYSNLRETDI
T1 sequence (P43140 whole entry): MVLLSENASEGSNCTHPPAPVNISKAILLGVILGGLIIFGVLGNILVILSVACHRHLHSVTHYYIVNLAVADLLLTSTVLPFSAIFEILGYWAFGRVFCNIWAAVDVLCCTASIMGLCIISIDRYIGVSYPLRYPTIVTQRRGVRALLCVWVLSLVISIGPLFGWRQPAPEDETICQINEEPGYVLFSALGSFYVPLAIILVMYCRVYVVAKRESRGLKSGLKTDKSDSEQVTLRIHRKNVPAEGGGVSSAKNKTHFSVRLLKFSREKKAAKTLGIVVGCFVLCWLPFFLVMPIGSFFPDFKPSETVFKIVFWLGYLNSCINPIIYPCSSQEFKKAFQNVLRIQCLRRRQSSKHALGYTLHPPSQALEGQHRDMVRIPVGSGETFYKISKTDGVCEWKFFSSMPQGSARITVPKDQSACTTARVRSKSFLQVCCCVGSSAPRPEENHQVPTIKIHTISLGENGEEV
In short: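 Rat frontal cortex tissue frozen on dry ice, homogenised in 50 mM Tris-HCl pH 7.7 and washed by centrifugation. [3H]prazosin at 0.6 nM; 10 μM prazosin defines nonspecific binding. 45 min at 25 °C, GF/B filtration, scintillation counting. Triplicates; Ki from two nine-concentration curves fitted to a single-site model.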

[3] = target: T2, 5-hydroxytryptamine receptor 1A (Rattus norvegicus, UniProt P19327); assay: Displacement of [3H]8-OH-DPAT from 5-HT1A receptor in rat frontal cortex membrane after 45 mins by scintillation counting; type: cell membranes
T2 sequence (P19327 whole entry): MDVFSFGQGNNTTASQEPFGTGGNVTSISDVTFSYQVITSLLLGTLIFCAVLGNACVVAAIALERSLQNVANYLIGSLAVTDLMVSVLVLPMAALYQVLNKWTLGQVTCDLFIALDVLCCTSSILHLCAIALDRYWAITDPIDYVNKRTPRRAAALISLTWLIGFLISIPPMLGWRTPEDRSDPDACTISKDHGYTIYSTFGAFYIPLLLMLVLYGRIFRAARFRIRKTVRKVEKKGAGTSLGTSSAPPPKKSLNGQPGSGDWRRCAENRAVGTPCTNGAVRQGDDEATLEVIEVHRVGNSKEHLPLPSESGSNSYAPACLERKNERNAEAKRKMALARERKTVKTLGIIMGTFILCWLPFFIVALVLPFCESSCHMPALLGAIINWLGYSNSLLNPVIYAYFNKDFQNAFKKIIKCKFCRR
In short: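 Membranes from adult rat frontal cortex, prepared in 50 mM Tris-HCl pH 7.7 with washes and a 37 °C preincubation. Incubation buffer: 6.66 mM CaCl2, 16.66 μM pargyline, 0.166% ascorbic acid. Ligand 1.5 nM [3H]8-OH-DPAT; 10 μM 5-HT defines nonspecific binding. 45 min at 25 °C, GF/B filtration, scintillation counting. Triplicates; Ki from two nine-point curves, single-site fit.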

[4] = target: T3, 5-hydroxytryptamine receptor 1A (Rattus norvegicus) (UniProt P19327); assay: Displacement of [3H]8-OH-DPAT from 5-HT1A receptor in rat frontal cortex membrane at 10^-7 M after 45 mins by scintillation counting; type: cell membranes
T3 sequence (whole entry): T2 sequence (P19327 whole entry)

[5] = Selectivity ratio of Ki for 5-HT1A receptor in rat frontal cortex membrane to Ki for human 5-HT7 receptor; type: cell membranes
[6] = Selectivity ratio of Ki for alpha1-adrenergic receptor in rat frontal cortex membrane to Ki for human 5-HT7 receptor; type: cell membranes
[7] = Metabolic stability in human liver microsomes after 60 mins by HPLC-MS/MS analysis; type: ADME, Microsome; settings: read-out: Stability
In short: (§1)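 Test compound at 100 nM final incubated with rat or human liver microsomes (0.33 mg/mL) at 37 °C for 0, 5, 15, 30 and 60 min. Buffer Tris-HCl pH 7.4 with Mg2+ and BSA. Reaction started with NADPH and stopped with ice-cold MeOH. Parent compound measured by HPLC-MS/MS, positive-ion MRM.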

[8] = Metabolic stability in rat liver microsomes after 60 mins by HPLC-MS/MS analysis; type: ADME, Microsome; settings: read-out: Stability; in short: as §1
[9] = Plasma concentration in NMRI mouse at 10 mg/kg, ip after 30 mins by HPLC-MS/MS analysis; type: ADME, organism-based; design: dose 10 mg/kg, route intraperitoneal
In short: (§2)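 Male NMRI mice, 25–30 g, given four compounds together ip as a cassette suspension in 0.4% methyl cellulose (n = 3/dose). After 30 min, vena cava blood and brain collected. Brain homogenised in 4 volumes of water; samples extracted with acetonitrile–water 3:1 and analysed by gradient HPLC-MS/MS against spiked calibrators. Brain/plasma given as percentage.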

[10] = Drug level in NMRI mouse brain at 10 mg/kg, ip after 30 mins by HPLC/MS/MS analysis; type: ADME, organism-based; design: dose 10 mg/kg, route intraperitoneal; settings: read-out: Drug uptake; in short: as §2
[11] = Plasma concentration in NMRI mouse at 3 mg/kg, ip after 30 mins by HPLC-MS/MS analysis; type: ADME, organism-based; design: dose 3 mg/kg, route intraperitoneal; in short: as §2
[12] = Drug level in NMRI mouse brain at 3 mg/kg, ip after 30 mins by HPLC/MS/MS analysis; type: ADME, organism-based; design: dose 3 mg/kg, route intraperitoneal; settings: read-out: Drug uptake; in short: as §2
Mus musculus = assay: Anxiolytic activity in ip dosed NMRI mouse assessed as behavioral activity administered 30 mins prior to test measured up to 5 mins by light-dark test; type: functional; settings: read-out: MED
In short: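 Male NMRI mice, 25–33 g, housed in the dark, dosed ip 30 min before test. Each mouse placed in the centre of the lit side of an automated two-compartment chamber under a 2-lx light. Activity recorded for 5 min: time in each area, transitions, horizontal and vertical activity. Means ± SEM, one-way ANOVA with Duncan's test; MED reported.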

[13] = Plasma concentration in NMRI mouse at 1 mg/kg, ip after 30 mins by HPLC-MS/MS analysis; type: ADME, organism-based; design: dose 1 mg/kg, route intraperitoneal; in short: as §2
[14] = Drug level in NMRI mouse brain at 1 mg/kg, ip after 30 mins by HPLC/MS/MS analysis; type: ADME, organism-based; design: dose 1 mg/kg, route intraperitoneal; settings: read-out: Drug uptake; in short: as §2

Sequence of 5-hydroxytryptamine receptor 7 (P34969 whole entry): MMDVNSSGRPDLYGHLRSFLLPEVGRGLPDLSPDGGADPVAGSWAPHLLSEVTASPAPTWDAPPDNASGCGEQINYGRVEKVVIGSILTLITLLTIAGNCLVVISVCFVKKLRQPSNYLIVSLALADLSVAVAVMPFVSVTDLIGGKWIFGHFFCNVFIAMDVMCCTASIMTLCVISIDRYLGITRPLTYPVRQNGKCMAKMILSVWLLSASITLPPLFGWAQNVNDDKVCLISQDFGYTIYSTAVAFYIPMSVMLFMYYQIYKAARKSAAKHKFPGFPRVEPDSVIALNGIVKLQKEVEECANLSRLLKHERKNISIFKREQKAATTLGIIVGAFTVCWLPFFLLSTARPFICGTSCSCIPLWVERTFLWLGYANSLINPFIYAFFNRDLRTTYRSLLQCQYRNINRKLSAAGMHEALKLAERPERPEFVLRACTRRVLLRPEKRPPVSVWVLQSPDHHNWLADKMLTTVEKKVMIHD

Row | Structure (SMILES) | Ki [1] [nM] | Ki [2] [nM] | Ki [3] [nM] | inhibition [4] [%] | further results
1 | O=C1Nc2c(Cl)cc(Cl)cc2C1CCCCN1CCN(c2ccc(Cl)cc2)CC1 (configuration not stated) | 107 | 757 |  |  | 
2 | O=C1Nc2ccccc2C1CCCCN1CCN(c2ccccc2)CC1 (configuration not stated) | 16 | 22 | 243 |  | 
3 | CCC1(CCCCN2CCN(c3ccc(Cl)cc3)CC2)C(=O)Nc2cc(F)c(Cl)cc21 (configuration not stated) | 10 | 191 |  | 0 | Ratio Ki [5]: > 100; Ratio Ki [6]: 19; remaining at 1 h [7]: 10%; remaining at 1 h [8]: 18%
4 | CCC1(CCCCN2CCN(c3cccc(Cl)c3)CC2)C(=O)Nc2cc(F)c(Cl)cc21 (configuration not stated) |  | 117 |  | 16 | Ratio Ki [5]: > 100; Ratio Ki [6]: 13; remaining at 1 h [7]: 46%; remaining at 1 h [8]: 16%
5 | CCC1(CCCCN2CCN(c3cccc(C(F)(F)F)c3)CC2)C(=O)Nc2ccccc21 (configuration not stated) | 5.1 |  | 36 |  | 
6 | CCC1(CCCCN2CC=C(c3ccc(F)cc3)CC2)C(=O)Nc2ccccc21 (configuration not stated) |  | 46 |  | 62 | 
7 | O=C1Nc2ccccc2C1CCCCN1CCN(c2ccccn2)CC1 (configuration not stated) | 10.9 | 130 | 56 |  | 
8 | CCC1(CCCCN2CCN(c3ccc(Cl)cc3Cl)CC2)C(=O)Nc2ccccc21 (configuration not stated) | 139 | 380 |  | 11 | Ratio Ki [6]: 3; remaining at 1 h [7]: 28%; remaining at 1 h [8]: 17%
9 | O=C1Nc2cc(F)ccc2C1CCCCN1CCN(c2ccc(Cl)cc2)CC1 (configuration not stated) | 25 | 55 |  | 6 | 
10 | O=C1Nc2ccccc2C1CCCCN1CC=C(c2cccc(C(F)(F)F)c2)CC1 (configuration not stated) | 11.1 | 310 | 19 |  | 
11 | CCC1(CCCCN2CCN(c3ccccc3Cl)CC2)C(=O)Nc2ccccc21 (configuration not stated) | 53 | 64 | 30 |  | 
12 | CCC1(CCCCN2CCN(c3cccc(Cl)c3)CC2)C(=O)Nc2c1cc(Cl)c(F)c2Cl (configuration not stated) | 72 | 97 | 680 |  | 
13 | CCC1(CCCCN2CCN(c3cccc(F)c3)CC2)C(=O)Nc2ccccc21 (configuration not stated) | 11 |  | 73 |  | 
14 | O=C1Nc2ccccc2C1CCCCN1CCN(c2ccc(Cl)cc2)CC1 (configuration not stated) | 7 | 42 |  |  | Ratio Ki [5]: 257; Ratio Ki [6]: 6; remaining at 1 h [7]: 52%; remaining at 1 h [8]: 10%
15 | O=C1Nc2ccccc2C1CCCCN1CCN(c2ccc(F)cc2)CC1 (configuration not stated) | 5 | 14 |  | 10 | 
16 | O=C1Nc2cc(F)ccc2C1CCCCN1CCN(c2cccc(Cl)c2)CC1 (configuration not stated) | 6.7 | 12.5 | 118 |  | 
17 | O=C1Nc2cc(F)ccc2C1CCCCN1CC=C(c2cccc(Cl)c2)CC1 (configuration not stated) | 13 |  |  | 72 | 
18 | O=C1Nc2cc(F)ccc2C1CCCCN1CCN(c2ccccn2)CC1 (configuration not stated) | 16.8 | 33 | 99 |  | 
19 | CCC1(CCCCN2CCN(c3cccc(Cl)c3)CC2)C(=O)Nc2ccc(F)cc21 (configuration not stated) |  | 46 | 111 |  | 
20 | CCC1(CCCCN2CCN(c3ccccc3OC)CC2)C(=O)Nc2ccccc21 (configuration not stated) |  | 27 | 9.8 |  | 
21 | CCC1(CCCCN2CCN(c3ccc(Cl)cc3)CC2)C(=O)Nc2ccc(F)cc21 (configuration not stated) |  | 190 |  | 9 | concentration at 0.5 h [9]: 271 nM; concentration at 0.5 h [10]: 342 nM; Ratio Ki [5]: > 100; Ratio Ki [6]: 68; remaining at 1 h [7]: 36%; remaining at 1 h [8]: 17%; concentration at 0.5 h [11]: 211 nM; concentration at 0.5 h [12]: 186 nM; minimal effective dose (Mus musculus): > 10 mg/kg; concentration at 0.5 h [13]: 44 nM; concentration at 0.5 h [14]: 51 nM
22 | CCC1(CCCCN2CCC(c3ccc(F)cc3)CC2)C(=O)Nc2ccccc21 (configuration not stated) | 6.9 | 29 |  | 11 | 
23 | O=C1Nc2ccc(F)cc2C1CCCCN1CCN(c2ccc(Cl)cc2)CC1 (configuration not stated) | 40 | 116 |  | 0 | Ratio Ki [5]: > 100; Ratio Ki [6]: 3; remaining at 1 h [7]: 44%; remaining at 1 h [8]: 28%
24 | O=C1Nc2ccc(F)cc2C1CCCCN1CCN(c2ccccc2)CC1 (configuration not stated) | 47 | 20 |  |  | 
25 | CCC1(CCCCN2CCN(c3ccccn3)CC2)C(=O)Nc2ccccc21 (configuration not stated) | 4 | 150 | 55 |  | 
26 | CCC1(CCCCN2CC=C(c3cccc(Cl)c3)CC2)C(=O)Nc2ccc(F)cc21 (configuration not stated) | 52 | 140 | 123 |  | 
